Activity calls are given as the source filed them. No cut-off for these calls is given here.
Columns and labels:
[1] = system: A549; assay: Induction of apoptosis in A549 cells assessed as LDH release at 40 uM after 48 hrs; format: functional, cell-based; details: Homo sapiens
In short: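 Culture medium collected after 48 h treatment at 40 μM and assayed for LDH release, compared against an untreated control group; n = 3.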

[2] = system: A549; assay: Reduction of cell viability of human A549 cells at 40 uM after 48 hrs by MTT assay; format: functional
In short: (§1)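 Compounds dissolved in DMSO, final DMSO below 0.1% (v/v) in culture medium. Cells seeded in 96-well plates and treated at 10–80 μM for 24 or 48 h. Viability by MTT assay with absorbance read at 570 nm. Controls were untreated medium and 0.1% DMSO vehicle.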

[3] = system: A549; assay: Growth inhibition of human A549 cells after 48 hrs; format: functional, cell-based; details: A549, 24 h, in the assay text read “after 24 hrs” for “after 48 hrs”
[4] = system: A549; assay: Reduction of cell viability of human A549 cells at 40 uM after 24 hrs by MTT assay; format: functional; in short: as §1
[5] = system: A549; assay: Reduction of cell viability of human A549 cells at 80 uM after 48 hrs by MTT assay; format: functional; in short: as §1
[6] = system: A549; assay: Growth inhibition of human A549 cells after 24 hrs; format: functional, cell-based; details: A549, 48 h, in the assay text read “after 48 hrs” for “after 24 hrs”; in short: as §1
[7] = system: A549; assay: Effect on nuclear fragmentation in human A549 cells at 40 uM after 48 hrs by AO staining method; format: functional, cell-based
In short: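 Cells cultured 48 h in fresh medium with 0 or 40 μM compound, then stained with 5 μg/ml acridine orange at room temperature. Chromatin condensation and DNA fragmentation imaged by laser scanning confocal/fluorescence microscopy. Images representative of three independent experiments.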

[8] = Lipophilicity, log P of the compound; format: physicochemical; details: octanol/water
[9] = system: A549; assay: Effect on cell morphology in human A549 cells assessed as cell shrinkage at 40 uM after 48 hrs; format: functional, cell-based
In short: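 Cells exposed to 40 μM compound for 24 h and 48 h, then inspected under a phase contrast microscope for shrinkage. Untreated cells served as control.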

Row | SMILES | Activity [1] | Activity [2] | IC50 [3] | Activity [4] | Activity [5] | IC50 [6] | Activity [7] | logP [8] | Activity [9]
1 | COc1ccc(-c2cc(C(=O)NN)n(Cc3ccc(C(C)(C)C)cc3)n2)cc1 | Active | 26% | 49.9 µM | 52% | 6% | 23.9 µM | Active | 4.6 | –
2 | NNC(=O)c1cc(-c2ccccc2)nn1Cc1ccccc1 | – | – | 440 µM | – | – | – | – | 2.73 | –
3 | COc1ccc(-c2cc(C(=O)NN)n(Cc3ccccc3)n2)cc1 | – | – | 550 µM | – | – | – | – | 2.87 | –
4 | NNC(=O)c1cc(-c2ccccc2)nn1Cc1ccc(Cl)nc1 | – | – | 224 µM | – | – | 67.7 µM | – | 2.52 | –
5 | CC(C)(C)c1ccc(Cn2nc(-c3ccccc3)cc2C(=O)NN)cc1 | Active | 26% | 66.2 µM | 52% | 15% | 26.6 µM | Active | 4.49 | Active
6 | NNC(=O)c1cc(-c2ccc(Cl)cc2)nn1Cc1ccccc1 | – | – | 232 µM | – | – | 38.7 µM | – | 3.24 | –
7 | CC(C)(C)c1ccc(Cn2nc(-c3ccc(Cl)cc3)cc2C(=O)NN)cc1 | Active | 26% | 68.3 µM | 52% | 13% | 18.5 µM | Active | 4.94 | –
8 | COc1ccc(-c2cc(C(=O)NN)n(Cc3ccc(Cl)nc3)n2)cc1 | – | – | 240 µM | – | – | – | – | 2.76 | –
9 | NNC(=O)c1cc(-c2ccc(Cl)cc2)nn1Cc1ccc(Cl)nc1 | – | – | 121 µM | – | – | 30.2 µM | – | 3.12 | –
